The results in this text go back to ChEMBL document CHEMBL4513216, “Probing the Open Global Health Chemical Diversity Library for Multistage-Active Starting Points for Next-Generation Antimalarials” (ACS Infect Dis, 2020).

The nature of the data set: Toxicity liver stage against HepG2, at 10uM. It counts as cell-based. More on the design: test concentration 10 uM, cell line HepG2-A16-CD81EGFP. As to conditions: human, HepG2-A16-CD81EGFP cells; read-out: INHIBITION
A digest of the protocol:
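Uninfected HepG2-A16-CD81EGFP cells, 3 × 10^3 per well, 1536-well, plated on prespotted compound at 10 μM final, parasite-free screening media added to match infected plates; puromycin 10 μM positive, DMSO 0.5% negative; run in parallel with 48 h PbLuc assay at 37 °C, 5% CO2; viability by CellTiter-Glo luminescence, normalized to controls.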
Take `Cc1nn(CCC#N)c(C)c1[C@@H]1C=C[C@@H](NCc2cccc(Cl)c2)C1`: the cytotoxicity at 10 µM was -1.45%. With `CC(C)c1noc(-c2cccc(OCC(N)=O)c2)n1`, the cytotoxicity at 10 µM was -7.39%. Regarding `CC1(C)OCC(CNC(=O)c2cnn(-c3cccc(Cl)c3Cl)c2N)O1` (configuration not stated), the cytotoxicity at 10 µM came out at 1.93%.

Consider `Cc1ccc(NC(=O)NCC2(O)CCCC2)cc1C`, for which the cytotoxicity at 10 µM was -6.8%. The value for `Cc1ccccc1CNC(=O)N1CC[C@@H]2CN(C)S(=O)(=O)[C@@H]2CC1` was -0.39%; that for `CCOc1ncnc2c1CCN(C(=O)c1cnccn1)CC2` was -6.13%. In the case of `CNC(=O)N1CCc2cc(C(=O)NCC3CC3)c(NC(C)C)nc2CC1`, the cytotoxicity at 10 µM is 2.02%. On to `CCOc1ccc(C(=O)Nc2ccn(CC)n2)cc1`, for which the cytotoxicity at 10 µM was determined as 3.16%. The value for `CNC(=O)c1cnn2c(C3CCCN3)ccnc12` (configuration not stated) was 8.88%; that for `COc1ccccc1NC(=O)c1[nH]nc(C(C)C)c1Br` was 8.24%. Under `CC(C)c1nnc(CN2CC(n3cccn3)C2)o1` stands -149%. The value for `NC(=O)C(NC1CCN(Cc2ccc(F)cc2)CC1)c1ccccc1` (configuration not stated) was -5.4%.

Take `NC(=O)CCn1ccc(NCc2cc(F)ccc2Br)n1`: the cytotoxicity at 10 µM was -1.91%. Turning to `CN(CC(=O)NC(C)(C)C)C(=O)c1cccn1CCc1ccccc1`, the cytotoxicity at 10 µM is 6.1%. For the compound `Cc1ccc(-c2csc(-c3cccc(C(=O)O)c3)n2)cc1`, the cytotoxicity at 10 µM came to 3.21%. In the case of `COc1ccccc1OCCNC(=O)NCC(C)C`, the cytotoxicity at 10 µM came to 7.54%. For the compound `CC1CCN(C(=O)c2occc2COc2cccc(C#N)c2)CC1`, the cytotoxicity at 10 µM stood at 0.106%. Under `Cc1nc(COc2ccc(OCC(N)=O)cc2)oc1C` stands 4.68%. The value for `CCOC(=O)c1cnn(-c2cc(C)ccn2)c1N` was 11.3%; that for `O=C(Cn1cc(Cl)cn1)Nc1ccc2c(c1)OCCCO2` was 4.98%; that for `O=C(CNC(=O)c1ccoc1)NCCOc1ccc2c(c1)CCC2` was -7.98%.

As to `Cc1c(Cl)cccc1NC(=O)CCNc1ccc(C#N)cn1`, the cytotoxicity at 10 µM is -0.106%. In the case of `Cc1nsc(N2CCN(CC(=O)NCc3cccnc3)CC2)n1`, the cytotoxicity at 10 µM is -4.52%. As to `COC(=O)N1CCC(Nc2cccc(F)c2C(C)=O)C1` (configuration not stated), the cytotoxicity at 10 µM stood at 11.2%. As to `Cc1ccc(C(=O)NCCNC(=O)c2cncnc2C(C)C)cc1F`, the cytotoxicity at 10 µM was 9.52%. The value for `COc1ccc(OC)c(C(O)CN2CCN(C3CCCC3)CC2)c1` (configuration not stated) was 6.81%; that for `Cc1nn(C)c(N2CCOCC2)c1CNCC1CCCN1C` (configuration not stated) was -1.96%; that for `CS(=O)(=O)NCCC(=O)NC1(c2ccc(F)cc2)CCCC1` was -1.1%. Consider `Cc1nc(C)c(C)c(N2CCC3(CCOC3)C2)n1` (configuration not stated), for which the cytotoxicity at 10 µM was -1.31%. In the case of `Cn1c(Nc2ccc(F)cc2)c(C#N)c(=O)n(C)c1=O`, the cytotoxicity at 10 µM came out at 1.77%. The value for `Cc1ccc(NC(=O)NC(C)c2nc[nH]n2)cc1Cl` (configuration not stated) was -2.06%; that for `O=C(CNc1cc2c(cc1Cl)OCCCO2)NCc1ccc(F)cc1` was 0.854%; that for `COc1ccc(CCNC(=O)Nc2cc(C)nn2C)cc1` was -2.87%. Consider `CC(NC(=O)N(C)Cc1cnn(C)c1)c1nncn1C` (configuration not stated), for which the cytotoxicity at 10 µM was -3.03%. With `COc1ccc(CNC(=O)Nc2ccc(CN3CCOC3=O)cc2)cc1`, the cytotoxicity at 10 µM is -1.44%. Turning to `COCCCNC(=O)CN(C)Cc1ccc(F)cc1Cl`, the cytotoxicity at 10 µM was -7.33%. In the case of `Cc1nc(CNC(=O)NC2CCN(c3ncccn3)CC2)cs1`, the cytotoxicity at 10 µM was -141%. The value for `CCN(CC(=O)NC(C)C)C(=O)C(C)(C)c1ccc2c(c1)OCCO2` was -2.79%; that for `CC(=O)Nc1nc(C(=O)NCCOc2ccccc2F)cs1` was -6.19%; that for `COc1ccccc1-c1cc(NC(=O)CCS(=O)(=O)C2CCCC2)[nH]n1` was -123%.

As for `COc1c(C)cnc(CNC(=O)CCc2nc3ccccc3[nH]2)c1C`, the cytotoxicity at 10 µM was -5.27%. Under `CCc1cnc(CN2CCOC(c3nc(C)n[nH]3)C2)o1` (configuration not stated) stands -4.83%; under `Cc1cccnc1NC(=O)C1CCN(C(C)C(=O)NC(C)(C)C)CC1` (configuration not stated), 3.15%; under `CCc1cnc(CNC(=O)NC2CCN(C3CCCC3)CC2)s1`, -1.06%. Under `COc1cccc2c1CCN(C(=O)NCc1nnc3ccccn13)C2` stands 0.67%; under `CC(C)n1cnnc1CN(C)Cc1ccc(CO)o1`, 3.68%.

For the compound `O=C(c1cccc(-c2ccc(F)cc2)c1)N1CCCC(O)(CO)CC1` (configuration not stated), the cytotoxicity at 10 µM is -4.77%. Under `CN1CCCCC1Cc1nc2c(cc1C(N)=O)CCC2` (configuration not stated) stands -9.55%; under `COc1ccc(C(=O)N2CCN(C(=O)Cn3nccc3C)CC2)cc1`, 6.88%.

Regarding `CC(NS(C)(=O)=O)C(=O)N(C)Cc1csc(-c2cccs2)n1` (configuration not stated), the cytotoxicity at 10 µM was -0.525%. `CCN(CCCN1CCOCC1)C(=O)c1cnn(CC)c1`: the cytotoxicity at 10 µM stood at 46.6%. The value for `O=C1NCCCCC1NC(=O)C1(Oc2ccc(Cl)cc2)CCNCC1` (configuration not stated) was -6.21%.

`O[C@H]1[C@H](n2cc(-c3ccccn3)nn2)c2ccccc2C12CCNCC2`: the cytotoxicity at 10 µM was -11.5%. As for `Cc1ccc2ncccc2c1CN1CC[C@H](N(C)C)[C@H](CCC(=O)O)C1`, the cytotoxicity at 10 µM is -148%. Turning to `O=C1CN(C(=O)c2cc(-c3ccco3)nc3c(Cl)cccc23)CCN1`, the cytotoxicity at 10 µM is -5.2%. Under `CN(Cc1ccoc1)c1ccc(-c2nccn2C)nn1` stands -5.12%; under `CCc1ccc2nc(C)cc(C(=O)NC3CCNC3=O)c2c1` (configuration not stated), -4.65%.

In the case of `Cc1ncsc1CN1CC(C)(C2CC2)CC1=O` (configuration not stated), the cytotoxicity at 10 µM came out at 0.832%.

`COCCNC(=O)[C@H]1C[C@@](CC(C)C)(C(=O)O)N(C)[C@H]1c1cccnc1`: the cytotoxicity at 10 µM was -6.16%. Turning to `CCc1nc(N2CCCC(O)(CO)CC2)ncc1C` (configuration not stated), the cytotoxicity at 10 µM was found to be 10.8%.

As to `Cc1ccc(SCCN(C)C(=O)c2cn(CCN)nn2)cc1`, the cytotoxicity at 10 µM was -4.7%. Under `CCc1ccc(-c2cn3c(C(=O)NCC(C)C(=O)NC)csc3n2)cc1` (configuration not stated) stands 9.21%; under `CC(=O)N1CCCC(C(=O)NCc2noc(Cc3ccccc3)n2)C1` (configuration not stated), 3.02%; under `Cc1nnc(NC(=O)N2CCCN(C3CCCC3)CC2)s1`, -3.16%.

For the compound `Cc1nn(C)cc1-c1ccnc(N(C)Cc2noc(C(C)C)n2)n1`, the cytotoxicity at 10 µM worked out at 1.41%. Under `CNC(=O)C1CCN(c2ncc3c(n2)CCN3c2ccccc2)C1` (configuration not stated) stands -10.1%. As to `CCSC(C)c1nc(-c2ccc(C)nn2)no1` (configuration not stated), the cytotoxicity at 10 µM is -6.24%. The value for `COc1cccc(-c2c[nH]c(C)n2)c1F` was -3.29%; that for `O=C(Cn1nc2ccccc2n1)N1CCCC(O)(CN2CCCC2)C1` (configuration not stated) was -10.4%; that for `Cc1cccc(C2CCCN(C(=O)CN3CCC(C(N)=O)CC3)C2)c1` (configuration not stated) was -5.17%. For `CCCn1ccnc1CN1C[C@@H](NC(C)=O)[C@H](c2ccc(OC)cc2)C1`, the cytotoxicity at 10 µM stood at 0.344%. Under `CC(C)=CCCC(C)CN1CCC(n2cc(CO)nn2)CC1` (configuration not stated) stands -6.37%; under `CCC(=O)c1ccc(OCC(=O)NC(C)c2nnc(C)[nH]2)cc1` (configuration not stated), 5.37%. For `COc1ccc2c(C)c(C(=O)NC3CCOCC3)oc2c1`, the cytotoxicity at 10 µM came out at 15.2%. Turning to `O=C(CSc1ccccc1)N1CCc2c(ncnc2N2CCOCC2)C1`, the cytotoxicity at 10 µM was -7.15%. The value for `O=C(c1ncccc1O)N1CCc2c(ncnc2N2CCOCC2)C1` was -3.99%; that for `CC(C)(O)CCc1cccc(C(=O)N2CCC3(CCOCC3)CC2)c1` was 1.14%. Under `CC(C)c1cc(C(=O)N2CCN(c3ccncc3)CC2)n(C)n1` stands -3.5%.

Consider `Cc1nccc(-c2ccccc2)c1C(=O)N1CCC2(CN(C)C(=O)O2)C1` (configuration not stated), for which the cytotoxicity at 10 µM is 4.77%. As to `COC[C@@H]1CCCN1C(=O)c1cc(-c2cccc(OC)c2)n[nH]1`, the cytotoxicity at 10 µM was 6.6%. Under `CCNC(=O)[C@@H]1C[C@H](N)CN1c1cc(C(F)(F)F)nc(N2CCCC2)n1` stands -3.97%; under `CC(C)(C)n1ccc(C(=O)N2CCCC(c3ccc(C(=O)O)cc3)C2)c1` (configuration not stated), 1.31%. Under `O=C(Nc1ccc(F)cc1)C1CNCCN1C(=O)CCO` (configuration not stated) stands 1.93%; under `COC1CCN(C(=O)Nc2cc(C(F)(F)F)c[nH]c2=O)CC1`, 4.1%; under `COc1cccc(COCC(=O)N2CCCN(CC(N)=O)CC2)c1`, -7.04%. The value for `Cc1cccc(-c2noc(CN3CCOC(Cn4cccn4)C3)n2)c1` (configuration not stated) was -3.07%; that for `O=C(CCN1CCOC(Cn2cccn2)C1)NC1CCCCC1` (configuration not stated) was -6.28%. On to `Cc1cc(C)n(CC2CCCN2C(=O)c2nccc3ccccc23)n1` (configuration not stated), for which the cytotoxicity at 10 µM is -7.49%. Under `CN(C)[C@@H]1CCN(c2ncc(F)cn2)[C@H]1Cc1ccccc1` stands -1.65%. The value for `COCC1CN(Cc2ccc(C)o2)Cc2nnn(C)c21` (configuration not stated) was -4.53%. In the case of `CCN(C)c1ncnc2c1CCN(C(=O)c1ccoc1C)CC2`, the cytotoxicity at 10 µM is -0.675%. The value for `O=C([C@@H]1CCO[C@@H]2CCN(CCc3ccccc3)C[C@@H]21)N1CCCC1` was -3.06%; that for `COc1c(CNC2(c3noc(C)n3)CCC2)c(C(C)C)nn1C` was 2.08%; that for `N#Cc1cccc(CN2Cc3nccn3CC(COCC3CC3)C2)c1` (configuration not stated) was -127%. The value for `Cc1nn(C)cc1C(=O)N1C[C@@H]2CC[C@H]1CN(S(=O)(=O)N(C)C)C2` was 19.8%; that for `COCCN1C[C@@H]2CC[C@H]1CN(Cc1ccc3ccccc3n1)C2` was -11.3%.

For the compound `CNc1ccnc(N2C[C@H]3CC[C@@H](C2)N(CCOC)C3=O)n1`, the cytotoxicity at 10 µM is 7.64%.
